The test system of this data set is MS2 coat protein. The data set is described as follows: apparent Kd, MS2 coat protein; higher = weaker binding; RNA-MaP array; FMN 200 µM where present. An outline of the steps:
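Designs on Illumina sequencing-chip clusters, transcribed by stalled E. coli RNA polymerase, were exposed to SNAP-549-labelled MS2 coat protein in doubling steps from 0.7 or 1.5 nM up to 3 µM, without and then with constant ligand. The buffer held 100 mM Tris-HCl pH 7.5, 80 mM KCl, 4 mM MgCl2, BSA, DTT, yeast tRNA and Tween-20. Apparent Kd values are medians of filtered per-cluster binding-curve fits to green signal normalised to red-channel RNA signal and control-cluster median Fmax.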

[1] abbreviates: designed as: OFF switch for flavin mononucleotide, no ligand.
The mark [2] stands for this setting: ligand present: flavin mononucleotide, designed as: OFF switch for flavin mononucleotide.
The mark [3] stands for this setting: designed as: ON switch for flavin mononucleotide, no ligand.
[4] abbreviates: ligand present: flavin mononucleotide, designed as: ON switch for flavin mononucleotide.

Usually apparent Kd stands for a dissociation constant that holds for the conditions of the assay. For “CGAUGUUAUGUCAGGAUAUGCGUUGCGAAAGCAAUGUAGAAGGGACAUGAGGAUCACCCAUGUGCUAACCAUCG”, the “apparent Kd” value under setting [1] is 18.7 nM and the “apparent Kd” value under setting [2] came to 51.1 nM.

Regarding “CGUAACUGCAUAGGAUAUUGAUACAUGAGGAUCACCCAUGUUUUUCGGAUUUGUAAUAUACUAAGCAAGAAGGAUGGAGUUACG”, the “apparent Kd” value by setting is: under setting [3], 8.04 nM; under setting [4], 5.66 nM.

As for “AAUAUGUUGCAGAAGGUUAUAUUUUUUUAGUACCUCAUUACAUGAGGAUCACCCAUGUAAAUGAUGAAGGAUAUGCAAUAUAUU”, the “apparent Kd” value under setting [1] turned out to be 19.3 nM and the “apparent Kd” value under setting [2] was found to be 16.4 nM.

Consider “UUAGCAACAUGAGGAUCACCCAUGUAGGAUAUCGCUAUUGUAAUCAUGAAACAUGAUUACAAUAGCGAGAAGGACAUAUGCUAU”, for which the “apparent Kd” value reads like this: under setting [1], 10.1 nM; under setting [2], 11.7 nM.

Turning to “UUAUUUUUACAGAAGGUUUAAUAAUAUGUAUGAGAAGGAUAUGUAACAUGAGGAUCACCCAUGUUUCGUCUAUAUGAGGAUCAU”, the “apparent Kd” value under setting [1] is 6.77 nM and the “apparent Kd” value under setting [2] amounted to 7.22 nM.

For the sequence “GUAAAUCAUGUAGGAUAUGCAUGGCGAAGCUACGCAGAAGGACAUGAGGAUCACCCAUGUUAUAGCUACCCGUUACGGUGGCAA”, the “apparent Kd” value amounted to 100 nM under setting [1] and 236 nM under setting [2].

On to “AAUAAACAUGAGGAUCACCCAUGUCCCACCAGCCAAGGAUAUGGGCCCGCCGCACAGGUACCAGAAGGUGGCUGCC”, for which the “apparent Kd” value is, setting by setting: under setting [3], 165 nM; under setting [4], 55.7 nM.

With “UGAGCAUCAGGAUAUACGUGACGACCGUGAGGUCGAAGGUUACAUGAGGAUCACCCAUGUAGAAGGGAUGUUCU”, the “apparent Kd” value under setting [1] came to 26.5 nM and the “apparent Kd” value under setting [2] is 57.9 nM.

For the sequence “GUAUCGUGAGGAUAUCUAGACUGACUUAGUACAUGUCAGCUGGAGAAGGCACAUGAGGAUCACCCAUGUGAUUA”, the “apparent Kd” value came to 22.6 nM under setting [1] and 73.8 nM under setting [2].

On to “UGCUUCAUGUAAGGAUAUGCAGCCGUUUCGGCUGCAGAAGGUACUAUAAUACAUGAGGAUCACCCAUGUCUCUCGCAUUGCGAG”, for which the “apparent Kd” value is, setting by setting: under setting [3], 240 nM; under setting [4], 95.6 nM.

On to “GGUACUCAAAGAGUACCAAUACGAACAUGAGGAUCACCCAUGUAGGAUAUGCUACUCAAAGAGUAGCAGAAGGACAUGUGCAUA”, for which the “apparent Kd” value under setting [1] was 22.1 nM and the “apparent Kd” value under setting [2] turned out to be 135 nM.

Take “UAGAUGGGAGGAUAUACGUAGAUACAGAUUCAUGUAGUGCUACAUGAGGAUCACCCAUGUAGAAGGCCCGUCUU”: the “apparent Kd” value by setting is: under setting [1], 39.4 nM; under setting [2], 330 nM.

With “AAGGGUAGGCAGGAUAUCCAGGUCGACACCGCGGGAGAAGGGCUUACAUGAGGAUCACCCAUGUAGGGUGCGAU”, the “apparent Kd” value is 177 nM under setting [1] and 129 nM under setting [2].

As to “CCGACGAAAGUCGAACGAUGUAGCAGAAGGACAUGAGGAUCACCCAUGUCAGCUGUAACAGCCAUGUAGGAUAUGCUACAUCGA”, the “apparent Kd” value was found to be 4.41 nM under setting [1] and 5.85 nM under setting [2].

For “AAAAAGGCAGGAUAUACGAGUCAAAGAAAAGACAAAAAGGGACAUGAGGAUCACCCAUGUAGAAGGGCCAAAAA”, the “apparent Kd” value worked out at 36.9 nM under setting [1] and 227 nM under setting [2].

With “GAUAUGUUAGGAUAUCGGAAAACGGCCCACUGGCACGGAAGCGAGAAGGGACAUGAGGAUCACCCAUGUGAAAG”, the “apparent Kd” value under setting [1] stood at 48.1 nM and the “apparent Kd” value under setting [2] came to 31.4 nM.

On to “UGAAAGCUAGGAUAUACAUGAGGAUCACCCAUGUACCGGCUUGGCCCUGGUCCAAAGUGUAGAAGGAGCACGCC”, for which the “apparent Kd” value was determined as 28.2 nM under setting [1] and 50.3 nM under setting [2].

Turning to “GGGUGGCGUAGAGGAUAUGUGUUACAUGAGGAUCACCCAUGUGCAUAUGAUGUUCGUGUGUGUGUAUAGAAGGCUACGUCGCUA”, the “apparent Kd” value under setting [3] turned out to be 14.4 nM and the “apparent Kd” value under setting [4] was found to be 17.7 nM.

Take “CCUCGACAUGAGGAUCACCCAUGUAAGGAUAUUCUAGGACGUGUUUUUCGUAGCUUUAGAAGAAGGUGCAGGUU”: the “apparent Kd” value runs as follows: under setting [1], 49.5 nM; under setting [2], 175 nM.

For the sequence “AGCUGGAGAGGAUAUACGUAAGUGAAAAAAGUCUGAUAACUACAUGAGGAUCACCCAUGUAGAAGGCUCUGGCA”, the “apparent Kd” value is, setting by setting: under setting [1], 19.3 nM; under setting [2], 33.2 nM.

With “UUAGCAACAUGAGGAUCACCCAUGUAGGAUAUCGCUAUUGUAAUCAUGAAACAUGAUUACAAUAGCGAGAAGGACAUAUGCUAC”, the “apparent Kd” value runs as follows: under setting [1], 11.2 nM; under setting [2], 12.1 nM.

Take “GAACUGAAGCUUAGCUUUAGUCGUACAUGAGGAUCACCCAUGUAGGAUAUGGUAGGCAUAGCUUACUAGAAGGAUAGAGUGAUC”: the “apparent Kd” value was 198 nM under setting [1] and 69.6 nM under setting [2].

“AGAAUGGGCGAGAAGGGAGUACAUGAGGAUCACCCAUGUGGUUCAUGGUGCUCAGGAUAUCGAUAGACCAGGGAGCGUCUCUGA”: the “apparent Kd” value under setting [1] came to 30 nM and the “apparent Kd” value under setting [2] came out at 148 nM.

Regarding “CCUUUGUCAGGAUAUCAGUACAGGUCGAGUUUAGACCUGUUUGAGAAGGGACAUGAGGAUCACCCAUGUAAAAC”, the “apparent Kd” value by setting is: under setting [1], 125 nM; under setting [2], 161 nM.

Turning to “UAGGUACAUGAGGAUCACCCAUGUGAGGAUAUAGUUGAAGAUUGCGAGAGGGAGAGGACUAGAAGGCACAGUGG”, the “apparent Kd” value is, setting by setting: under setting [1], 50.5 nM; under setting [2], 69 nM.

Regarding “UUUUUGUGAGGAUAUUAGUAGUAAAUAAAUAAAAUUAUUACUGAGAAGGCACAUGAGGAUCACCCAUGUUCCUU”, the “apparent Kd” value is, setting by setting: under setting [1], 14.8 nM; under setting [2], 68.1 nM.

For “UUCCCAGCGGGAGGAUAUGGUGCCUUAUUGGUGCUAGAAGGUCCAACAUGAGGAUCACCCAUGUGGGAGUGGUCUAAUGACCUC”, the “apparent Kd” value stood at 212 nM under setting [3] and 144 nM under setting [4].

Consider “AAAACUUCAGAGAAGGACCCAUCGGCGAGAUGGGUAGGAUAUCUGACUUGAGGUGUCCUGACAUGAGGAUCACCCAUGUAUAAA”, for which the “apparent Kd” value runs as follows: under setting [1], 418 nM; under setting [2], 61.4 nM.

Regarding “AAGUCUGUACGAGGAUAUCAGUUGUAUCUAGAUUCAACAUGAGGAUCACCCAUGUUGCAAUAGGGUGAGAAGGCGUGUGGGCAA”, the “apparent Kd” value came to 101 nM under setting [3] and 25.3 nM under setting [4].

Regarding “ACCUAUGAGGAGGAUAUACGGUGCGAAAGGACGGUAGAAGGCUUCACAUGAGGAUCACCCAUGUCGAUAAGCGA”, the “apparent Kd” value under setting [1] was 21.2 nM and the “apparent Kd” value under setting [2] was 22.5 nM.

As to “UGUCGGAGCAGAGGAUAUUACAUGAGGAUCACCCAUGUAUAAAAUGGAAGCUGGAAACAGCAAUGUAAGAAGGCUGCUCCGACA”, the “apparent Kd” value was 61.2 nM under setting [1] and 288 nM under setting [2].

On to “AAUUUACAGCUAGGAUAUACAUGAGGAUCACCCAUGUAAUGAUUGGAUCUUAUGAUCGUAUCAGUGUAGAAGGAGCAAAUAAGA”, for which the “apparent Kd” value amounted to 13.4 nM under setting [1] and 28.4 nM under setting [2].

Take “AGUGUGAGGCAGGAUAUGCUAUAUGUUCGUAAUGCAGAAGGGUCUACAUGAGGAUCACCCAUGUGUGCGGUUGA”: the “apparent Kd” value reads like this: under setting [1], 183 nM; under setting [2], 523 nM.

Regarding “GGAUAGGACAGAGGAUAUACGGCUAGGAGAUACUAGCUACUAUUCCUCACAUGAGGAUCACCCAUGUAGAAGGCUGUCCUAUCG”, the “apparent Kd” value reads like this: under setting [1], 17.6 nM; under setting [2], 140 nM.

Turning to “UGUUGUAUUACAGGAUAUCUAUGAUUAUUAUUUAGAGAAGGGUAUUCACAUGAGGAUCACCCAUGUAUAUACGAGGAAGUUGUG”, the “apparent Kd” value under setting [3] was found to be 40.7 nM and the “apparent Kd” value under setting [4] was determined as 48.7 nM.

Consider “AAGCGAAAGCUAAAAUAUCUAUCAGAGGAUAUUUAUGAUACAUGAGGAUCACCCAUGUGGCGCUGGGAGAAGGCUGAUAGAUAA”, for which the “apparent Kd” value is 12.9 nM under setting [3] and 6.79 nM under setting [4].

Consider “UUGGUAUUCGUAGGAUAUCCGUCGCCACCGUGUGGAGAAGGACGAACAUGAGGAUCACCCAUGUAUCAUGGUGUGGGCGUUGUC”, for which the “apparent Kd” value worked out at 92.5 nM under setting [1] and 90.1 nM under setting [2].

In the case of “UUGGACGUCGUAGAAUAUGUAGGAUAUUCCUACAUGAGGAUCACCCAUGUUGACAUGGAAGAAGGACAGAAGGACGAUGUCCAU”, the “apparent Kd” value was 188 nM under setting [3] and 7.02 nM under setting [4].

Take “GGAUCGAAUGUGAGGAUAUGCUGGUCCUUGGAUCAGCAGAAGGCACAUGAGGAUCACCCAUGUGACUAAGAUCC”: the “apparent Kd” value turned out to be 32.7 nM under setting [1] and 248 nM under setting [2].

As to “CUCCUACAUGAGGAUCACCCAUGUCAGGAUAUCUCAGUAGCACCUAAAGGUGCUACCCAGAGAAGGGACGUGCA”, the “apparent Kd” value under setting [1] was 11.6 nM and the “apparent Kd” value under setting [2] was determined as 15.5 nM.

For “AAAUUCAGAGGAUAUGCGCAUAGAUAAGACUUUGUUUCUUAACAUGAGGAUCACCCAUGUAGAAGGCUGUACCC”, the “apparent Kd” value reads like this: under setting [1], 17.9 nM; under setting [2], 20.1 nM.

Regarding “UGGCUGAGUCGAGGAUAUGAUCUUCAUAUAUAUACAUGAGGAUCACCCAUGUAUAAUUACAUGGAUCAGAAGGCGACUCAGCCA”, the “apparent Kd” value runs as follows: under setting [3], 31.6 nM; under setting [4], 11.5 nM.

“GAAUGAGAGCAGGAUAUCUUAUAAUUGUAUGAAAGAGAAGGGCUCACAUGAGGAUCACCCAUGUGGUCCUAGAU”: the “apparent Kd” value was found to be 42 nM under setting [1] and 299 nM under setting [2].

With “GCCAUCUCAUGAGGAUAUGCUCCUGUUUCGGGAGCAGAAGGCAUGUCAUAAGACAUGAGGAUCACCCAUGUAGUUAAGAUGGCA”, the “apparent Kd” value is, setting by setting: under setting [3], 256 nM; under setting [4], 11.3 nM.

Turning to “UUGGCAUCGUAGAAGGGUGACAUGAGGAUCACCCAUGUGAUGAUAUUUCUCGAGAUAUGUUGUCCAUAGGAUAUACGAGCGAAC”, the “apparent Kd” value runs as follows: under setting [3], 80.9 nM; under setting [4], 18.4 nM.

For the sequence “CCGGAAACGGGUAGCUGACAUGAGGAUCACCCAUGUGAAUCUGAGGAUAUGGAUCCUAAUUGGAUCCAGAAGGCAGUCAGCUAC”, the “apparent Kd” value is, setting by setting: under setting [3], 615 nM; under setting [4], 61.4 nM.

Turning to “AUCAGGUCGUCAGGAUAUACGUCACUGCGUCAGCAGUGUGGUAAGAUCACAUGAGGAUCACCCAUGUAGAAGGGACGAGCUGAU”, the “apparent Kd” value runs as follows: under setting [1], 13.2 nM; under setting [2], 311 nM.

As for “GCGAUGUCAGGAUAUGUGUAAAGAAUAAAACAAAUAACAACACAGAAGGGACAUGAGGAUCACCCAUGUUACGC”, the “apparent Kd” value runs as follows: under setting [1], 30.1 nM; under setting [2], 37.2 nM.

The record behind these values is the EternaBench riboswitch data.
